Measurements taken from ChEMBL document CHEMBL1148599, “Antitumor benzothiazoles. 26.(1) 2-(3,4-dimethoxyphenyl)-5-fluorobenzothiazole (GW 610, NSC 721648), a simple fluorinated 2-arylbenzothiazole, shows potent and selective inhibitory activity against lung, colon, and breast cancer cell lines” (2006).
Calls of active or inactive are those of the source. The calls are words filed in the database; no cut-off is given here.

Experiments:
MCF7 [1] = experiment: Antiproliferative activity against human breast cancer cell line MCF7; assay type: functional
Outline: (§1)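 Cells kept in RPMI 1640 with 2 mM L-glutamine and 10% FCS at 37 °C, 5% CO2. Seeded 5 × 10³/well, left 24 h to adhere, then exposed 72 h to 0.1 nM–100 µM final (DMSO stocks diluted in medium, n = 8). MTT 400 µg/mL final added at dosing and at 72 h, 4 h at 37 °C. Formazan dissolved in DMSO:glycine pH 10.5, A550 read. GI50 from triplicate tests.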

MDA-MB-468 [2] = experiment: Antiproliferative activity against human breast cancer cell line MDA468; assay type: functional; outline: as §1
KM12 [3] = experiment: Antiproliferative activity against human colon cancer cell line KM12; assay type: functional; outline: as §1
HCC 2998 [4] = experiment: Antiproliferative activity against human colon cancer cell line HCC2998; assay type: functional; outline: as §1
MCF7 [5] = experiment: Ability to induce CYP1A1 protein expression in […] human breast cancer cell line MCF7; assay type: functional, cell-based
Outline: (§2)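 Whole-cell lysates from untreated cultures and from cells exposed 24 h to 10 nM–10 µM compound. Protein-normalized samples heated 95 °C 5 min, run on 10% SDS-PAGE and electroblotted to PVDF. Probed with polyclonal anti-human CYP1A1/1A2 antiserum and an alkaline phosphatase secondary, developed with BCIP/NBT. Recombinant CYP1A1 served as positive control for the 52 kDa band.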

MDA-MB-468 [6] = experiment: Ability to induce CYP1A1 protein expression in […] human breast cancer cell line MDA468; assay type: functional, cell-based; outline: as §2
KM12 [7] = experiment: Ability to induce CYP1A1 protein expression in sensitive human colon cancer cell line KM12; assay type: functional, cell-based; outline: as §2
HCC 2998 [8] = experiment: Ability to induce CYP1A1 protein expression in sensitive human colon cancer cell line HCC2998; assay type: functional, cell-based; outline: as §2

| SMILES | GI50 (MCF7 [1]) [nM] | GI50 (MDA-MB-468 [2]) [nM] | GI50 (KM12 [3]) [nM] | GI50 (HCC 2998 [4]) [nM] | Activity (MCF7 [5]) | Activity (MDA-MB-468 [6]) | Activity (KM12 [7]) | Activity (HCC 2998 [8]) |
| --- | --- | --- | --- | --- | --- | --- | --- | --- |
| COc1ccc(-c2nc3cc(F)ccc3s2)c(OC)c1OC | 23 | 120 | 14200 | 37 | – | – | – | – |
| COc1ccc(-c2nc3cc(F)ccc3s2)cc1 | 490 | 330 | 24600 | 12400 | – | – | – | – |
| COc1ccc(-c2nc3cc(F)ccc3s2)cc1OC | – | < 0.1 | 290 | – | Active | Active | inactive | inactive |
| COc1ccc(-c2nc3cc(F)ccc3s2)cc1F | 870 | 640 | 20600 | 13700 | – | – | – | – |
| CCOc1ccc(-c2nc3cc(F)ccc3s2)cc1OCC | – | 55 | 38500 | – | – | – | – | – |
| COc1ccc(-c2nc3cc(F)ccc3s2)cc1C | 48 | 58 | 18600 | 540 | – | – | – | – |
| COc1ccc(-c2nc3ccc(F)cc3s2)cc1OC | 62 | 5 | 24100 | 6210 | – | – | – | – |
| Oc1ccc(-c2nc3cc(F)ccc3s2)cc1O | 720 | 190 | 13000 | 1640 | – | – | – | – |
| COc1ccc(-c2nc3cc(F)ccc3s2)cc1Cl | 760 | 480 | 7050 | 2500 | – | – | – | – |
| COc1cc(-c2nc3cc(F)ccc3s2)cc(O)c1OC | 653 | 88 | 47500 | 6490 | – | – | – | – |
| Cc1cc(-c2nc3cc(F)ccc3s2)ccc1N | – | < 0.1 | > 100000 | > 100000 | – | – | – | – |
| COc1ccc(-c2nc3cc(F)ccc3s2)cc1Br | 850 | 420 | 6700 | 3450 | – | – | – | – |
| COc1ccc(-c2nc3ccccc3s2)cc1OC | 52700 | 530 | 74200 | 42500 | Active | Active | – | – |
| COc1ccc(-c2nc3cc(F)ccc3s2)cc1O | 500 | 50 | 18400 | 7600 | – | – | – | – |
| COCOc1ccc(-c2nc3cc(F)ccc3s2)cc1OC | 65 | 48 | 19200 | 53500 | – | – | – | – |
| Cc1cc(-c2nc3ccccc3s2)ccc1N | – | < 0.1 | > 100000 | > 100000 | – | – | – | – |
| COc1cc(OC)cc(-c2nc3cc(F)ccc3s2)c1 | 1230 | 310 | 7550 | 5210 | – | – | – | – |
| COc1ccc(-c2nc3cc(Br)ccc3s2)cc1OC | 13600 | 770 | 65200 | 20000 | – | – | – | – |
| Oc1ccc(-c2nc3ccccc3s2)cc1O | 2190 | 220 | 15600 | 6990 | – | – | – | – |
| CCOc1cc(-c2nc3cc(F)ccc3s2)ccc1OC | 80 | 92 | 5420 | 3320 | – | – | – | – |
| COc1ccc(-c2nc3cc(Cl)ccc3s2)cc1OC | 27900 | 1000 | 12400 | 4880 | – | – | – | – |
| c1ccc2sc(-c3ccc4c(c3)OCO4)nc2c1 | 57800 | 800 | 98600 | 68300 | – | – | – | – |
| COc1ccc(-c2nc3c(F)cccc3s2)cc1OC | 5 | 5 | 850 | 1060 | – | – | – | – |
| COc1cc(-c2nc3cc(F)ccc3s2)cc(OC)c1OC | 1.9 | 2.1 | 13000 | 21100 | – | – | – | – |
| COc1cc(-c2nc3cc(F)ccc3s2)ccc1O | 750 | 170 | 47300 | 1040 | – | – | – | – |
| COc1ccc(-c2nc3cc(F)ccc3s2)cc1I | 820 | 360 | 6900 | 940 | – | – | – | – |
| Fc1ccc2sc(-c3ccc4c(c3)OCO4)nc2c1 | 20700 | 570 | 25100 | 22300 | Active | Active | – | – |
